# Calls of active or inactive are those of the source. The calls are words filed in the database; no cut-off is given here.
# Columns and labels:
# [1] = Half life in rat at 3 mg/kg, iv; format: ADME, organism-based; conditions: in vivo
# Method in brief: (§1)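 Male rats, n = 6 per group, given a single intravenous dose of 3 mg/kg. PK parameters taken from serum concentration–time profiles: t1/2, AUC0-t, AUC0-∞, clearance.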
# [2] = Apparent oral clearance in rat at 10 mg/kg, po; format: ADME, organism-based; conditions: in vivo
# Method in brief: (§2)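 Male rats, n = 6 per group, given a single oral dose of 10 mg/kg. PK parameters taken from serum concentration–time profiles: Cmax, Tmax, t1/2, AUC0-t, AUC0-∞, CL/F, F%.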
# [3] = Therapeutic index, ratio of ED50 for induction of catalepsy in po dosed mouse to ED50 for antipsychotic activity in po dosed mouse assessed as suppression of apomorphine-induced climbing; format: toxicity, organism-based; conditions: in vivo, read-out: Ratio ED50
# Method in brief: (§3)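 Therapeutic index is the catalepsy ED50 divided by the efficacy ED50 from the apomorphine climbing or MK-801 hyperactivity model. All were oral dosing in mice, vehicle 30% PEG 400.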
# [4] = Therapeutic index, ratio of ED50 for induction of catalepsy in po dosed mouse to ED50 for antipsychotic activity in po dosed mouse assessed as reduction in MK-801-induced hyperlocomotor activity; format: toxicity, organism-based; conditions: in vivo, read-out: Ratio ED50; method in brief: as §3
# [5] = target: T1, Alpha-2A adrenergic receptor (Homo sapiens, UniProt P08913); assay: Binding affinity to alpha2 adrenergic receptor (unknown origin)
# T1 sequence (P08913 whole entry): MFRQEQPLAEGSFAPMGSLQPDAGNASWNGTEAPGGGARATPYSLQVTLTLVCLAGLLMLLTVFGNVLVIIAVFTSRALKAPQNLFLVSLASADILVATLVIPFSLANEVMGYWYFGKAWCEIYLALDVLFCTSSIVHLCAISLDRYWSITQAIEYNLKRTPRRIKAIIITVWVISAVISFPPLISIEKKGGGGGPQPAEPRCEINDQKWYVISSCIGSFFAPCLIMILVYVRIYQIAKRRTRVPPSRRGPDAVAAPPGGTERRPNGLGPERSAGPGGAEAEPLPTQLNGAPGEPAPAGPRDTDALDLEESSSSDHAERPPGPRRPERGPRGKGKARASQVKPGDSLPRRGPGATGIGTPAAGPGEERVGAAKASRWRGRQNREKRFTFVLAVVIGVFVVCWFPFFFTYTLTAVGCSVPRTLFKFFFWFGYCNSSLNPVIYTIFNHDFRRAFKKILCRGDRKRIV
# Method in brief: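 Radioligand displacement binding. Ki is the mean ± SEM of three experiments.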
# [6] = tested on: Mus musculus; assay: Antipsychotic activity in po dosed mouse assessed as suppression in DOI-induced head twitching response; format: functional
# Method in brief: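 Mouse head twitch induced by DOI 1.0 mg/kg ip. Oral pretreatment at 0.01, 0.03, 0.1, 0.3 and 1.0 mg/kg in 30% PEG 400. ED50 reported with 95% confidence limits.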
# [7] = Tmax in rat at 10 mg/kg, po; format: ADME, organism-based; conditions: in vivo; method in brief: as §2
# [8] = target: Voltage-gated inwardly rectifying potassium channel KCNH2 (Homo sapiens, UniProt Q12809); assay: Inhibition of human ERG by patch-clamp method
# [9] = tested on: Rattus norvegicus; assay: Memory enhancement effect in rat assessed as increase in total exploratory time for novel objects at 0.01 mg/kg, po administered 1 hr prior to acquisition trial and measured after 24 hrs by novel object recognition test; format: functional, organism-based; conditions: time 25.0 hrs
# Method in brief: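 Rat novel object recognition, n = 10. Oral dosing in 30% PEG 400 1 h before the acquisition trial with two identical objects. At 24 h one object was replaced by a novel one and exploration times were scored. Mean ± SEM, post-hoc Student's t-test versus vehicle.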
# [10] = Cmax in rat at 10 mg/kg, po; format: ADME, organism-based; design: route oral, dose 10 mg/kg; conditions: in vivo; method in brief: as §2
# [11] = tested on: Mus musculus; assay: Antipsychotic activity in po dosed mouse assessed as suppression of apomorphine-induced climbing behaviour; format: functional
# Method in brief: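 Mice climbing induced by apomorphine 1.0 mg/kg sc. Test article given po at 0.01, 0.03, 0.1, 0.3 and 1.0 mg/kg in 30% PEG 400. ED50 reported with 95% confidence limits.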
# [12] = target: 5-hydroxytryptamine receptor 2A (Homo sapiens, UniProt P28223); assay: Binding affinity to 5HT2A receptor (unknown origin)
# [13] = target: Histamine H1 receptor (Homo sapiens, UniProt P35367); assay: Binding affinity to H1 receptor (unknown origin); format: ADME
# [14] = AUC (0 to infinity) in rat at 3 mg/kg, iv; format: ADME, organism-based; design: route intravenous, time infinity, dose 3 mg/kg; conditions: in vivo; method in brief: as §1
# Chain of Voltage-gated inwardly rectifying potassium channel KCNH2 (Q12809 whole entry): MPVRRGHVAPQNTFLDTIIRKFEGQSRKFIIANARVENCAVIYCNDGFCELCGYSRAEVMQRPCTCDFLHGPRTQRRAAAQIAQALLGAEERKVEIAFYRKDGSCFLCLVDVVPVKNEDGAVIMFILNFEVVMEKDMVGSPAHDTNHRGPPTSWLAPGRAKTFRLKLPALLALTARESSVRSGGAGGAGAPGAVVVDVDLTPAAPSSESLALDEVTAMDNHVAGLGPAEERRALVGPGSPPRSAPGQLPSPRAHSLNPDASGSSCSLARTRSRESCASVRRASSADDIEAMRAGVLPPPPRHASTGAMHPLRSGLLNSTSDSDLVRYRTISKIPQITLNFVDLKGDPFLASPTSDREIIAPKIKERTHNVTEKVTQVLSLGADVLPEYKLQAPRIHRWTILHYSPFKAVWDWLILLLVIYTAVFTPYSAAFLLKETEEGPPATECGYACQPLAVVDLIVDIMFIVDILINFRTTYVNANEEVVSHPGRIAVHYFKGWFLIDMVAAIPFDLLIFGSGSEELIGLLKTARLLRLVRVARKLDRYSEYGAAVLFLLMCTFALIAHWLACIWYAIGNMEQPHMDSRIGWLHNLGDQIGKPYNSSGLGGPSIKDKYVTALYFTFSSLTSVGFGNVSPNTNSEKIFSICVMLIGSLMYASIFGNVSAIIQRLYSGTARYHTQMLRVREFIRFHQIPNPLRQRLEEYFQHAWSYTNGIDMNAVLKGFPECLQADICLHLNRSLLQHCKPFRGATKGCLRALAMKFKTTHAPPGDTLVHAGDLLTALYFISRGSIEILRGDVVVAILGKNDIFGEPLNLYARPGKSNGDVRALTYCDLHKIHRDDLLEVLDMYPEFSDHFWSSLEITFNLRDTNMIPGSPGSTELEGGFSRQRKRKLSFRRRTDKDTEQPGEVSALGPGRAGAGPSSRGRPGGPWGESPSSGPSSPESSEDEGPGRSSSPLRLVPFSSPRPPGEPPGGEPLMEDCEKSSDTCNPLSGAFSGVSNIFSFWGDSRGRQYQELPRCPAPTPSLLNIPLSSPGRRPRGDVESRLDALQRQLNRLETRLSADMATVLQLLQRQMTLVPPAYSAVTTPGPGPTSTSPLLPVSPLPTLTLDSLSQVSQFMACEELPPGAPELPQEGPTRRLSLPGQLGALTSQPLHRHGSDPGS
# Chain of Histamine H1 receptor (P35367 whole entry): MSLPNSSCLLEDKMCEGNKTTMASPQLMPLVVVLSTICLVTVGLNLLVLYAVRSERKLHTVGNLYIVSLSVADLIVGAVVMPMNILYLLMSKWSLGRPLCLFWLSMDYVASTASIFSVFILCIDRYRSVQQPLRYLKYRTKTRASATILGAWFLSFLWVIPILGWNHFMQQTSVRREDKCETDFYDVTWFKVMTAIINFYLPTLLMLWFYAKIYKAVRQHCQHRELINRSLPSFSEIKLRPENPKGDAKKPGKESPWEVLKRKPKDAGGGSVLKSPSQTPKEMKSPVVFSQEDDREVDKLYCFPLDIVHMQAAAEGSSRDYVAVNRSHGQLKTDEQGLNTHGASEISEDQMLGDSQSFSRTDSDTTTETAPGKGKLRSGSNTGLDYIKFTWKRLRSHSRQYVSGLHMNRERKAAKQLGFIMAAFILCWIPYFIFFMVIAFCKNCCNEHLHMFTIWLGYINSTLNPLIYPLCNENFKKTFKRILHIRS
# Chain of 5-hydroxytryptamine receptor 2A (P28223 whole entry): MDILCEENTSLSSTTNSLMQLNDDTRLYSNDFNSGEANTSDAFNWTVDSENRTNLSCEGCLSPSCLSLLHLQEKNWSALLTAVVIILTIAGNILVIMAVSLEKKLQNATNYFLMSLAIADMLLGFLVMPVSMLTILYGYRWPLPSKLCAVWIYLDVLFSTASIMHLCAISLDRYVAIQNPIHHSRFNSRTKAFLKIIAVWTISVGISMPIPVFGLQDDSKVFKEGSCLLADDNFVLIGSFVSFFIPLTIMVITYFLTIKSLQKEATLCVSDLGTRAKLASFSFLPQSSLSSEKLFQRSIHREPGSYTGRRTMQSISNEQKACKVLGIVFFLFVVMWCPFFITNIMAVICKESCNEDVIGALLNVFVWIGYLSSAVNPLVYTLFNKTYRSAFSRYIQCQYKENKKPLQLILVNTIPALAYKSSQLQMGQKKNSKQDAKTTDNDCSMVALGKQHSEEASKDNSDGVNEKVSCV
smiles,measurement,setting,value
CC(=O)Nc1ccc(OCCCN2CCC(c3noc4cc(F)ccc34)CC2)cc1,half-life,[1],3.68 h
same,CL/F,[2],0.173 mL/min
same,selectivity ratio,[3],90
same,selectivity ratio,[4],133
same,Ki,[5],16.3 nM
same,Activity,[6],Dose-dependent effect
same,ED50,[6],0.22 mg/kg
same,Tmax,[7],7 h
same,IC50,[8],2980 nM
same,Activity,[9],inactive
same,Cmax,[10],745 ng/mL
same,ED50,[11],0.28 mg/kg
same,Ki,[12],7.8 nM
same,Ki,[13],2140 nM
same,AUC,[14],931.48 ng·h/mL

# Source: ChEMBL document CHEMBL4725387, “Synthesis and pharmacological evaluation of piperidine (piperazine)-amide substituted derivatives as multi-target antipsychotics” (Bioorg Med Chem Lett, 2020)
